The text below walks through data of ChEMBL document CHEMBL1165972, “Selective angiotensin II AT(2) receptor agonists with reduced CYP 450 inhibition” (Bioorg Med Chem, 2010).

Data set [1] in a line: Displacement of [125I]angiotensin 2 from AT1 receptor in rat liver membrane after 2 hrs by gamma counting. It counts as cell membranes. In outline:
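Rat liver membranes (5 mg original tissue) were incubated with 0.03 nM [125I]Ang II and varied test-compound concentrations. Incubation was 2 h at 25 °C. Bound and free label were separated by filtration on PEI-soaked GF/B filters and bound label was gamma counted. Nonspecific binding was taken with 1 µM Ang II.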

In the next data set the target is CYP2C9 (Homo sapiens, UniProt P11712). The data set is described as follows: Inhibition of human recombinant CYP2C9 at 10 uM by spectrofluorimetry. It is filed as ADME. In short, it runs like this: (§1)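 Compounds were tested at 10 µM in duplicate in a spectrofluorometric assay, with 0.25% final methanol and 0.25% final acetonitrile. Fluorescence at t = 0 was subtracted from fluorescence after incubation. Signal was compared with solvent-vehicle controls, and percent of control activity was reported as percent inhibition.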
CYP2C9, sequence (P11712 whole entry): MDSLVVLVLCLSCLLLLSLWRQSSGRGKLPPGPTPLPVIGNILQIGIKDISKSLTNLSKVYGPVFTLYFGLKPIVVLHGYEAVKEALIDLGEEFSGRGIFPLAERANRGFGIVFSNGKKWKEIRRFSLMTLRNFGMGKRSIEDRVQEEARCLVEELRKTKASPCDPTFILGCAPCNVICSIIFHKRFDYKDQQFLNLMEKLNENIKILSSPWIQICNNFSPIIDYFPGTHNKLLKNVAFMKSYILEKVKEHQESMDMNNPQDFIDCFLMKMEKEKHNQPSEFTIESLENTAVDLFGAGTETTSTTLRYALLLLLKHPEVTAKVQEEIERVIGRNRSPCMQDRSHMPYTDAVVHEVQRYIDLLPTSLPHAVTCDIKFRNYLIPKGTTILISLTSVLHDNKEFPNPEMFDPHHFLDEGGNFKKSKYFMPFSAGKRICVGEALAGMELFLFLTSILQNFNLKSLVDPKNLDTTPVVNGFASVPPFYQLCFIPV

In a further data set the target is CYP3A4 (Homo sapiens, UniProt P08684). In words: Inhibition of human recombinant CYP3A4 at 10 uM by spectrofluorimetry. It is filed as ADME. In short, it runs like this:
as §1

In data set [2] the target is T1, Angiotensin type II receptor (Sus scrofa, UniProt Q2XUH7).
T1 sequence (Q2XUH7 whole entry): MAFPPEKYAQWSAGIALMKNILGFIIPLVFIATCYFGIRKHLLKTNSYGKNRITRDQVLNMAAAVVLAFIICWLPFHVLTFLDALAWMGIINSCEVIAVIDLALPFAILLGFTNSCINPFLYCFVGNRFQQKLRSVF
In words: Displacement of [125I]angiotensin 2 from AT2 receptor in pig uterus membrane after 1.5 hrs by gamma counting. It is filed as cell membranes. On the technique in general: In a radioligand displacement assay an active substance lowers the binding of a labelled ligand.

Data set [3] is described as follows: Displacement of [125I]angiotensin 2 from rat AT1 receptor expressed in african green monkey COS7 cells after 24 hrs. It is filed as cell-based. The note with it: cos-7.
The target in a further data set is CYP3A5 (Homo sapiens, UniProt P20815). The data set is described as follows: Inhibition of human recombinant CYP3A5 at 10 uM by spectrofluorimetry. It is filed as ADME. In short, it runs like this: as §1
CYP3A5, sequence (P20815 whole entry): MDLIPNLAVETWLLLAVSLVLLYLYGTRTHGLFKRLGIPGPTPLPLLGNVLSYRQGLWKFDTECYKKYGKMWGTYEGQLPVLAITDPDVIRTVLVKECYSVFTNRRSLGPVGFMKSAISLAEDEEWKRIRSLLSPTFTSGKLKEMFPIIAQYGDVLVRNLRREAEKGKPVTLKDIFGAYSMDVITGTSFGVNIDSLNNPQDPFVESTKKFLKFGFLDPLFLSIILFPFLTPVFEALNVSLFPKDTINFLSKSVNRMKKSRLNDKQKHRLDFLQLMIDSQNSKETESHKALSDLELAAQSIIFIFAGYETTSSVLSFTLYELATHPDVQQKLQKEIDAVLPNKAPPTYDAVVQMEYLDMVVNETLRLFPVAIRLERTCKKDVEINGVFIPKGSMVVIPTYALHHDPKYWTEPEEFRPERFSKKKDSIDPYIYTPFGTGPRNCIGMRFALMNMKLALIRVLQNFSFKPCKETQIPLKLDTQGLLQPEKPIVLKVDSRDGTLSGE
The target of a further data set is CYP2C19 (Homo sapiens, UniProt P33261). The data set is described as follows: Inhibition of human recombinant CYP2C19 at 10 uM by spectrofluorimetry. It counts as ADME. In short, it runs like this:
as §1

The next data set has as its target CYP2E1 (Homo sapiens, UniProt P05181). The data set is described as follows: Inhibition of human recombinant CYP2E1 at 10 uM by spectrofluorimetry. It is filed as ADME. In outline: as §1
Data set [4] deals with NG108-15. In words: Agonist activity at AT2 receptor in rat/mouse hybrid NG108-15 cells assessed as induction of neurite growth at 0.1 nM after 3 days by phase contrast microscopy. It is filed as functional, cell-based. In outline:
(§2)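 NG108-15 cells (passage 7–30) were grown in DMEM with 10% FBS, HAT and gentamycin at 37 °C in 7% CO2. Cells were stimulated once daily for three days, starting 24 h after plating. When used, PD123,319 (1 µM) was added 30 min before agonist. After 3 days, cells were scored from phase-contrast micrographs: positive meant at least one neurite longer than the cell body, expressed as % of total cells. At least 140 cells were counted in three independent experiments.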

Data set [5] relates to NG108-15. In words: Cytotoxicity against rat/mouse hybrid NG108-15 cells at 1 uM. It counts as cell-based. As to conditions: ng108-15, 1 µM. In outline: (§3)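 NG108-15 cells were cultured for three days with test compound at 1 pM to 1 µM. Cell death was then judged by phase-contrast microscopy.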
In the next data set the target is T2, CYP2B6 (Homo sapiens, UniProt P20813).
T2 sequence (P20813 whole entry): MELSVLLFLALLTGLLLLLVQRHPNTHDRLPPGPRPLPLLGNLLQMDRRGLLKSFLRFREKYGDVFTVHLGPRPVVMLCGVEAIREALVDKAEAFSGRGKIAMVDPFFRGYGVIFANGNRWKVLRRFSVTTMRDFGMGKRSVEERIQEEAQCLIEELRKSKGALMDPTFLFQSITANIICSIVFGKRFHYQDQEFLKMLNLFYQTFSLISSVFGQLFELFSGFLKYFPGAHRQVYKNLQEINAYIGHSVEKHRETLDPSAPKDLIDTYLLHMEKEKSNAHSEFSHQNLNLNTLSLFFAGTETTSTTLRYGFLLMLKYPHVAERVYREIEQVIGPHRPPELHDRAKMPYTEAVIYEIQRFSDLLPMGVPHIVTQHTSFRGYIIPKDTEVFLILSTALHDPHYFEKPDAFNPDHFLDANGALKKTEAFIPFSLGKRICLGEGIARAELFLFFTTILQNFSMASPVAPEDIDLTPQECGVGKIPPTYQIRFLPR
The data set is described as follows: Inhibition of human recombinant CYP2B6 at 10 uM by spectrofluorimetry. It is filed as ADME. In outline:
as §1

The subject of data set [6] is NG108-15. In words: Cytotoxicity against rat/mouse hybrid NG108-15 cells up to 1 uM. It counts as cell-based. In short, it runs like this: as §3
For data set [7], the system named is NG108-15. The data set is described as follows: Agonist activity at AT2 receptor in rat/mouse hybrid NG108-15 cells assessed as induction of neurite growth at 100 nM after 3 days by phase contrast microscopy. It counts as functional, cell-based. The note with it: 0.1 nM, in the assay text read “at 0.1 nM” for “at 100 nM”. In outline: as §2
Data set [8] has as its system NG108-15. The data set is described as follows: Agonist activity at AT2 receptor in rat/mouse hybrid NG108-15 cells assessed as induction of neurite growth at 0.1 nM after 3 days by phase contrast microscopy in presence of 1 uM AT2 receptor antagonist PD-123319. It is filed as functional, cell-based. In short, it runs like this:
as §2

Activity calls are given as the source filed them. No cut-off for these calls is given here.

CYP3A4, sequence (P08684 whole entry): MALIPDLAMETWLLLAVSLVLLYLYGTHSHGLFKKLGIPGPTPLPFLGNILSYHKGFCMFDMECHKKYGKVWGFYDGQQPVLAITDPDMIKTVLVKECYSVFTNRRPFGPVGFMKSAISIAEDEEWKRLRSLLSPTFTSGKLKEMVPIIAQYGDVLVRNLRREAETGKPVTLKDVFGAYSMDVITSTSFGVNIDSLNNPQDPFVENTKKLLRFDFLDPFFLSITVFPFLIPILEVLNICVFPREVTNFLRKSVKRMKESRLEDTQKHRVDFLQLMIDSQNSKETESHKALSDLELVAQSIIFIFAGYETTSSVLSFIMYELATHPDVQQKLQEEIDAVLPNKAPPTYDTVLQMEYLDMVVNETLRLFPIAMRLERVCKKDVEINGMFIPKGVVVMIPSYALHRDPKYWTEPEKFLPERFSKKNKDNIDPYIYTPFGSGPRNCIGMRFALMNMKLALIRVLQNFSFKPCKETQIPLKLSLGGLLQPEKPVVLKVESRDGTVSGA
CYP2C19, sequence (P33261 whole entry): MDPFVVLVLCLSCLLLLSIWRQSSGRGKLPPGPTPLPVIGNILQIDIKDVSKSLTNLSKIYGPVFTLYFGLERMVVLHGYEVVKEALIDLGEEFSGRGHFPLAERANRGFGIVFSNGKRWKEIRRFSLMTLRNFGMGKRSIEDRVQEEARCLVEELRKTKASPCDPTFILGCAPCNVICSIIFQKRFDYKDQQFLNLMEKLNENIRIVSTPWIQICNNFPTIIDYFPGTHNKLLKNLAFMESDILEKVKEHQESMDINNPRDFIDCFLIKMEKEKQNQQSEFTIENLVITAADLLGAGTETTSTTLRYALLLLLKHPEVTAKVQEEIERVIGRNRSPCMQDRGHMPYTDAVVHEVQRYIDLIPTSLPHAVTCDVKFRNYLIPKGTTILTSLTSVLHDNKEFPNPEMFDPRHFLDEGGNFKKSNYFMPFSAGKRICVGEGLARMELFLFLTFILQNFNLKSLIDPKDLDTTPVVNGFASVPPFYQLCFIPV
CYP2E1, sequence (P05181 whole entry): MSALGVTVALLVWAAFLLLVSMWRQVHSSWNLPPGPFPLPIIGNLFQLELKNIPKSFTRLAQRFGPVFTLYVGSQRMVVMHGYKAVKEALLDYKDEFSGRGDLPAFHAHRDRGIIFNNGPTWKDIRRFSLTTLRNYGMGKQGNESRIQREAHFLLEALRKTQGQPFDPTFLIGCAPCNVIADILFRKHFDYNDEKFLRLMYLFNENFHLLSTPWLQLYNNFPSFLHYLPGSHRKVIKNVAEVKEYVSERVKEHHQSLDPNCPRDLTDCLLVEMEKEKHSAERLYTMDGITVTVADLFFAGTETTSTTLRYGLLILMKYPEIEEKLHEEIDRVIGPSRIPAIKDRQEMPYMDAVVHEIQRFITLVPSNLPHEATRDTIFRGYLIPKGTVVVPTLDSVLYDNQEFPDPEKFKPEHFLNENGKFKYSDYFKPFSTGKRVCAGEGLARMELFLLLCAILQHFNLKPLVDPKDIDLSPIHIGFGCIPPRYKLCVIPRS

In the case of `Cc1cc(Cn2cnc3c2C[C@@H](C(=O)O)N(C(=O)C(c2ccccc2)c2ccccc2)C3)ccc1N(C)C`, in data set [1], the Ki (usually a measure of affinity in units of concentration, obtained from inhibition or displacement) is over 10000 nM.

In the case of `CCCCOC(=O)NS(=O)(=O)c1sc(CC(C)C)cc1-c1ccc(CN2C(=O)CN(C)C2=O)cc1`, the results for the inhibition constant (Ki) in data set [1] and in data set [2] were over 10000 nM and 68.6 nM, respectively. In addition, the inhibition (in general, the share of the control response that was lost under treatment) at 10 µM on CYP2C9 worked out at 40%; on CYP3A4, 25%.

As to `CCCCOC(=O)NS(=O)(=O)c1sc(CC(C)C)cc1-c1ccc(Cc2nccs2)cc1`, the Ki in data set [1] was over 10000 nM; in data set [2], 3.2 nM. Moreover, the inhibition at 10 µM on CYP2C9 was found to be 86%; on CYP3A4 it was 70%.

Take `CCCCOC(=O)NS(=O)(=O)c1sc(CC(C)C)cc1-c1ccc(Cn2c(CC)nc3c(C)cc(C)nc32)cc1`: in data set [3], the IC50 (in general, the midpoint of a concentration-inhibition curve) is 1.1 nM.

For `CCCCOC(=O)NS(=O)(=O)c1sc(CC(C)C)cc1-c1ccc(C(=O)c2nccs2)cc1`, the figures for the Ki in data set [1] and in data set [2] were over 10000 nM and 18.6 nM, respectively. For the same compound, the inhibition at 10 µM at CYP2C9 was determined as 92%; at CYP3A4, 16%.

On to `CCCCOC(=O)NS(=O)(=O)c1sc(CC(C)C)cc1-c1ccc(Cn2cnccc2=O)cc1`, for which the inhibitory constant (Ki) in data set [1] was over 10000 nM; in data set [2], 108 nM.

Turning to `CCCCOC(=O)NS(=O)(=O)c1sc(CC(C)C)cc1-c1ccc(C(=O)c2nccn2C)cc1`, the inhibition at 10 µM at CYP3A5 came to 17%; at CYP2C9, 38%; at CYP3A4, 14%; at CYP2C19, 6%. The Ki in data set [1] was over 10000 nM; in data set [2], 2.9 nM.

Turning to `CCCCOC(=O)NS(=O)(=O)c1sc(CC(C)C)cc1-c1ccc(CN2C(=O)N(C)C(C)(C)C2=O)cc1`, the Ki in [1] was over 10000 nM; in data set [2] it was 3.6 nM. Also, the inhibition at 10 µM was found to be 38% on CYP2C9 and 20% on CYP3A4.

Turning to `CCCCOC(=O)NS(=O)(=O)c1sc(CC(C)C)cc1-c1ccc(Cc2nnc(C(F)(F)F)o2)cc1`, the Ki in [1] was over 10000 nM; in data set [2] it was 328 nM.

`CCCCOC(=O)NS(=O)(=O)c1sc(CC(C)C)cc1-c1ccc(Cn2ncnn2)cc1`: the Ki is over 10000 nM in data set [1] and 16 nM in data set [2].

As for `CCCCOC(=O)NS(=O)(=O)c1sc(CC(C)C)cc1-c1ccc(C(=O)c2ncco2)cc1`, the figures for the Ki in data set [1] and in [2] were over 10000 nM and 13.8 nM, respectively. The values for the inhibition at 10 µM at CYP2C9 and at CYP3A4 were 75% and 36%, respectively.

Consider `CCCCOC(=O)NS(=O)(=O)c1sc(CC(C)C)cc1-c1ccc(Cn2ccc(C(F)(F)F)n2)cc1`, for which the results for the Ki in data set [1] and in [2] were over 10000 nM and 9.5 nM, respectively. Moreover, the inhibition at 10 µM was found to be 56% at CYP2C9 and 33% at CYP3A4.

Turning to `CCCCOC(=O)NS(=O)(=O)c1sc(CC(C)C)cc1-c1ccc(C(=O)c2ccnn2C)cc1`, the inhibition constant (Ki) in [1] is over 10000 nM; in data set [2] it was 3.4 nM.

As to `CCCCOC(=O)NS(=O)(=O)c1sc(CC(C)C)cc1-c1ccc(CN2CCCC2=O)cc1`, the inhibition at 10 µM on CYP2E1 is 5%; at CYP3A5, 25%; on CYP2C9, 24%; on CYP3A4, 28%; on CYP2B6, 33%; on CYP2C19, 25%. Besides, the result in the data set with NG108-15 [4] and in the data set with NG108-15 [7] was Active. Moreover, the Ki in data set [1] was over 10000 nM; in data set [2] it was 3.5 nM. Moreover, the Activity entry is given as “Toxic” in the data set on NG108-15 [5] and “Non-toxic” in the data set on NG108-15 [6]. Besides, in the data set with NG108-15 [8], the outcome was inactive.

The compound `CCCCc1nc(Cl)c(CO)n1Cc1ccc(-c2ccccc2-c2nnn[nH]2)cc1` [LOSARTAN] yielded a Ki in data set [1] of 12.1 nM.

Turning to `CCCCOC(=O)NS(=O)(=O)c1sc(CC(C)C)cc1-c1ccc(Cn2cnc(C)c2)cc1`, the Ki in data set [1] was over 10000 nM; in data set [2] it was 17.6 nM. In addition, the results for the inhibition at 10 µM on CYP2C9 and on CYP3A4 were 37% and 44%, respectively.

With `CCCCOC(=O)NS(=O)(=O)c1sc(CC(C)C)cc1-c1ccc(Cc2ncco2)cc1`, the Ki in [1] was over 10000 nM; in data set [2], 3.9 nM. Moreover, the figures for the inhibition at 10 µM at CYP2C9 and on CYP3A4 were 83% and 57%, respectively.

As for `CCCCOC(=O)NS(=O)(=O)c1sc(CC(C)C)cc1-c1ccc(CN2CCOCC2)cc1`, the Ki was over 10000 nM in [1] and 280 nM in data set [2].

As to `CCCCOC(=O)NS(=O)(=O)c1sc(CC(C)C)cc1-c1ccc(CN2CCN(C)C2=O)cc1`, the results for the Ki in data set [1] and in data set [2] were over 10000 nM and 16.5 nM, respectively. In addition, the inhibition at 10 µM turned out to be 24% on CYP2C9 and 20% at CYP3A4.

Regarding `CCCCOC(=O)NS(=O)(=O)c1sc(CC(C)C)cc1-c1ccc(CN2CCC(=O)CC2)cc1`, the Ki in data set [1] is over 10000 nM; in data set [2] it was 16.1 nM. The values for the inhibition at 10 µM on CYP2C9 and at CYP3A4 were 71% and 51%, respectively.

For the compound `CCCCOC(=O)NS(=O)(=O)c1sc(CC(C)C)cc1-c1ccc(Cn2cccn2)cc1`, the inhibition at 10 µM at CYP3A5 worked out at 20%; on CYP2C9, 23%; at CYP3A4 it was 16%; on CYP2B6 it was 29%; at CYP2C19 it was 12%. Further, the Ki in [1] is over 10000 nM; in [2], 2.3 nM.

In the case of `CCCCOC(=O)NS(=O)(=O)c1sc(CC(C)C)cc1-c1ccc(Cc2ccsc2)cc1`, the Ki in data set [1] is over 10000 nM; in data set [2], 175 nM.

Consider `CCCCOC(=O)NS(=O)(=O)c1sc(CC(C)C)cc1-c1ccc(Cn2cnnn2)cc1`, for which the Ki in data set [1] was over 10000 nM; in [2], 49 nM.

`CCCCOC(=O)NS(=O)(=O)c1sc(CC(C)C)cc1-c1ccc(CN2C(=O)CCC2=O)cc1`: the Ki in data set [1] and in [2] was over 10000 nM throughout.

As for `CCCCOC(=O)NS(=O)(=O)c1sc(CC(C)C)cc1-c1ccc(C(=O)c2cccs2)cc1`, the Ki in data set [1] was over 10000 nM; in [2], 18.8 nM.

Take `CCCCOC(=O)NS(=O)(=O)c1sc(CC(C)C)cc1-c1ccc(CN2CCSC2)cc1`: the Ki in [1] was over 10000 nM; in data set [2], 280 nM.

Turning to `CCCCOC(=O)NS(=O)(=O)c1sc(CC(C)C)cc1-c1ccc(Cn2cnc(C(F)(F)F)c2)cc1`, the Ki was over 10000 nM in data set [1] and 7.3 nM in data set [2]. For the same compound, the inhibition at 10 µM was 31% on CYP2C9 and 71% at CYP3A4.
